The target in test [1] is T1, Angiotensin-converting enzyme (Oryctolagus cuniculus, UniProt P12822).
T1 sequence (P12822 whole entry): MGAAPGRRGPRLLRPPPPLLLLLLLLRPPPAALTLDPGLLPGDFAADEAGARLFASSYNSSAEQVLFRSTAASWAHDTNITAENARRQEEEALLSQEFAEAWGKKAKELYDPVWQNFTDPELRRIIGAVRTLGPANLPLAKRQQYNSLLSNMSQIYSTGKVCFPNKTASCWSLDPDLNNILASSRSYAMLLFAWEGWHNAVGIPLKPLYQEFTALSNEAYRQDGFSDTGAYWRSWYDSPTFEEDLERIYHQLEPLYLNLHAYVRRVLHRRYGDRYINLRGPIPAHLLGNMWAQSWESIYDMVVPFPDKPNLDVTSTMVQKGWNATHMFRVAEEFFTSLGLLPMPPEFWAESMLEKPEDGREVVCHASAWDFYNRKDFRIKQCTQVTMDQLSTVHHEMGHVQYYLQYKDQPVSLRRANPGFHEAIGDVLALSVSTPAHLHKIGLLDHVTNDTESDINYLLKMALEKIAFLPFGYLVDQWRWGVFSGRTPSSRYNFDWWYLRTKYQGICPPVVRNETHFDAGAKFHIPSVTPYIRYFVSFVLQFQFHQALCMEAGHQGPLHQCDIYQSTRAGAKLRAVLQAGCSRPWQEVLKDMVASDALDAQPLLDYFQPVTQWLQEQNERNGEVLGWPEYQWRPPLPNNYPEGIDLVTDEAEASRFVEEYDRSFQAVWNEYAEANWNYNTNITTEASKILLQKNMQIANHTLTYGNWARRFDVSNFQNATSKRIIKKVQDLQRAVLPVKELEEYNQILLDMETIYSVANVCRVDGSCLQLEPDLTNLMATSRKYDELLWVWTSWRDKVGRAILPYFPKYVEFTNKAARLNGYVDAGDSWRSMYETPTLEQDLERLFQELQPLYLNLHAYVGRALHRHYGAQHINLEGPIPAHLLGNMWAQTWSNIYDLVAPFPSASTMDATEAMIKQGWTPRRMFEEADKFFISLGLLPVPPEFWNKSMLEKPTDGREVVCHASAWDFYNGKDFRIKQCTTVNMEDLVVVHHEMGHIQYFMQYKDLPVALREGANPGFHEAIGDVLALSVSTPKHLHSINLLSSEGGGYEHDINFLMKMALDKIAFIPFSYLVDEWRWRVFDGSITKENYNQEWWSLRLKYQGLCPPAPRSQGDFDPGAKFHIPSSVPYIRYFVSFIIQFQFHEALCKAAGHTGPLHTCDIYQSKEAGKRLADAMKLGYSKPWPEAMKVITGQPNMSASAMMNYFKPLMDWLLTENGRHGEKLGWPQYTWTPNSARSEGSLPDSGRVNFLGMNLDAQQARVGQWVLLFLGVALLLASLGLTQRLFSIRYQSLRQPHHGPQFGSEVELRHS
The test can be described thus: In vitro inhibition of ACE (Angiotensin I converting enzyme) isolated from rabbit lung extract. As to conditions: read-out: I50. The method, boiled down: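 Enzyme source is rabbit lung extract; substrate hippuryl-L-histidyl-L-leucine (HHL); I50 reported.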

For a further test, the target named is T2, Neprilysin (Rattus norvegicus, UniProt P07861).
T2 sequence (P07861 whole entry): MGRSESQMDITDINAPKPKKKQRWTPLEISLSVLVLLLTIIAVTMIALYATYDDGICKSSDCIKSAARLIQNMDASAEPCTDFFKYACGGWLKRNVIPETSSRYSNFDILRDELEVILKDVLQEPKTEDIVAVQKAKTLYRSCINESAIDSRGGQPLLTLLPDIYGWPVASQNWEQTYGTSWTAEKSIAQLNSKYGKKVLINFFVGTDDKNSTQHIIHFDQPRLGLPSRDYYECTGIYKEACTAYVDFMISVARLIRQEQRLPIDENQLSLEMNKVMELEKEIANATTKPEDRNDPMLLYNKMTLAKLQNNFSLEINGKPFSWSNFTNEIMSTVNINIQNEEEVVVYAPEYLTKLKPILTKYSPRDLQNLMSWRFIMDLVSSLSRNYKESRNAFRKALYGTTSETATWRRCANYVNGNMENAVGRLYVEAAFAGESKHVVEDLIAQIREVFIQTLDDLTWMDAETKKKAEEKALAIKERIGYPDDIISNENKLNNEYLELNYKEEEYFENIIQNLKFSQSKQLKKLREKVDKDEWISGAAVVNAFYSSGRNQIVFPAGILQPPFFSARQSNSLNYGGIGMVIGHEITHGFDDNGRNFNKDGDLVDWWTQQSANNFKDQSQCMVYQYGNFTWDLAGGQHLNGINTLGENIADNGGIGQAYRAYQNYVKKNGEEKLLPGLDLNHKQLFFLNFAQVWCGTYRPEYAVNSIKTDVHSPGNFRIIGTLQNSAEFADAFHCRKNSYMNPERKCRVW
Kind of test: In vitro inhibition of neutral endopeptidase purified from rat kidney using fluorimetry assay. As to conditions: read-out: I50. Put shortly:
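Enzyme from purified rat kidney; fluorometric read-out with dansyl-Gly-Phe-Arg as substrate; I50 reported.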

Test [2] has as its system Rattus norvegicus. Kind of test: 50% inhibition of the AI pressor response in normotensive rat after intravenous administration at a dose 0.5 umol/kg. It is filed as functional.
The test system of test [3] is Rattus norvegicus. The test can be described thus: % inhibition of AI pressor response at 2 minutes after intravenous administration of 0.5 micro mol/kg of compound in rat. It is filed as functional. The method, boiled down:
(§1)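 Normotensive rats given intravenous angiotensin I challenges to raise mean arterial pressure. Compound dosed intravenously at 0.5 μmol/kg. Pressor response measured before dosing (control) and at set times afterward. Percent change from the control response taken as % inhibition. Maximal response usually seen about 2 min after dosing.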

Test [4] deals with Rattus norvegicus. Kind of test: % inhibition of AI pressor response at 30 minutes after intravenous administration of 0.5 micro mol/kg of compound in rat. It is filed as functional. The method, boiled down:
as §1

For test [5], the system named is Rattus norvegicus. The test can be described thus: % inhibition of AI pressor response at 60 minutes after intravenous administration of 0.5 micro mol/kg of compound in rat. It is filed as functional. Put shortly:
as §1

In test [6] the test system is Rattus norvegicus. The test can be described thus: % inhibition of AI pressor response at 120 minutes after intravenous administration of 0.5 micro mol/kg of compound in rat. It is filed as functional. Put shortly:
as §1

The test system of test [7] is Rattus norvegicus. The test can be described thus: Decreased Mean arterial pressure (MAP) in rat after single oral dose of 30 umol/kg. It is filed as functional, Artery. The method, boiled down: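 Conscious sodium-depleted spontaneously hypertensive rats, n = 7 per group. Single oral dose of 30 μmol/kg (~12 mg/kg); vehicle 5% NaHCO3. Mean arterial pressure followed as change from pre-dose baseline over 24 h.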

pIC50: −log10 of the molar value.

By ED50 is commonly meant the dose that gives a 50% effect, or the effect in half of the subjects. What is called Inhibition is the drop in the measured response relative to a control, in per cent. Low readings indicate little suppression, high ones strong suppression. Consider `CCOC(C)=O.O=C(N[C@H]1CS[C@H]2CCC[C@@H](C(=O)O)N2C1=O)[C@@H](S)Cc1ccccc1`, for which the pIC50 was 8.30 in test [1] and 7.38 on Neprilysin. The compound also displayed an ED50 in the test on Rattus norvegicus [2] of 0.23 µmol/kg. Also, the Inhibition in the test on Rattus norvegicus [3] is listed as 78%; in the test on Rattus norvegicus [4], 3%.
On to `O=C(N[C@H]1CCO[C@H]2CC[C@@H](C(=O)O)N2C1=O)[C@@H](S)Cc1ccccc1`, for which the pIC50 was 8.15 in test [1] and 7.59 at Neprilysin. Further, it took a dose of 0.06 µmol/kg to reach the 50% effect level in the test with Rattus norvegicus [2] (ED50). The Inhibition in the test with Rattus norvegicus [5] is reported as 3%; with Rattus norvegicus [3], 79%; in the test with Rattus norvegicus [4], 63%.
As to `O=C(N[C@H]1CCS[C@H]2CC[C@@H](C(=O)O)N2C1=O)[C@@H](S)Cc1ccccc1`, the pIC50 (in test [1]; on Neprilysin) was 8.40 throughout. This compound also returned a median effective dose (ED50) in the test with Rattus norvegicus [2] of 0.03 µmol/kg. Also, the Inhibition in the test on Rattus norvegicus [5] is recorded as 60%; in the test with Rattus norvegicus [6] it was 25%; with Rattus norvegicus [3], 82%; with Rattus norvegicus [4], 76%.
As for `O=C(N[C@H]1CCC[C@H]2CCC[C@@H](C(=O)O)N2C1=O)[C@@H](S)Cc1ccccc1`, the Inhibition came out at 35% with Rattus norvegicus [5], 11% in the test on Rattus norvegicus [6], 71% in the test on Rattus norvegicus [3] and 65% in the test on Rattus norvegicus [4].
`CCC(=O)O[C@@H](O[P@](=O)(CCCCc1ccccc1)CC(=O)N1C[C@H](C2CCCCC2)C[C@H]1C(=O)O)C(C)C` [FOSINOPRIL]: in the test with Rattus norvegicus [7], the MAP is 20 mmHg.
For the compound `O=C(N[C@H]1CCS[C@H]2CCC[C@@H](C(=O)O)N2C1=O)[C@@H](S)Cc1ccccc1` [OMAPATRILAT], the pIC50 was 8.30 in test [1] and 8.10 on Neprilysin. The same compound yielded an ED50 with Rattus norvegicus [2] of 0.07 µmol/kg. Further, the Inhibition is 60% in the test with Rattus norvegicus [5], 58% in the test on Rattus norvegicus [6], 76% in the test on Rattus norvegicus [3] and 66% in the test on Rattus norvegicus [4]. Also, the MAP in the test on Rattus norvegicus [7] turned out to be 40 mmHg.
Take `CCOC(C)=O.O=C(N[C@H]1CCO[C@H]2CCC[C@@H](C(=O)O)N2C1=O)[C@@H](S)Cc1ccccc1`: the pIC50 in test [1] was 8.10; on Neprilysin, 8.05. For the same compound, it took a dose of 0.05 µmol/kg to reach the 50% effect level in the test with Rattus norvegicus [2] (ED50). Besides, the Inhibition in the test on Rattus norvegicus [3] is recorded as 83%; in the test on Rattus norvegicus [4] it was 3%.
For the compound `O=C(N[C@H]1CCC[C@H]2CC[C@@H](C(=O)O)N2C1=O)[C@@H](S)Cc1ccccc1`, the Inhibition was 3% in the test with Rattus norvegicus [5], 75% in the test with Rattus norvegicus [3] and 34% in the test on Rattus norvegicus [4].

Source of the values: ChEMBL document CHEMBL1130034, “Dual metalloprotease inhibitors: mercaptoacetyl-based fused heterocyclic dipeptide mimetics as inhibitors of angiotensin-converting enzyme and neutral endopeptidase” (J Med Chem, 1997).
